# Screening data as filed in PubChem.
# An excerpt weighted towards active compounds, which were near 1.7% of everything screened.
# Beta2AR agonist = beta2AR agonists driving receptor internalization, primary screen, cell-based, FAP fluorogen, flow cytometry; Am2.2-beta2AR cells; 340,000 tested, 0.43% active; AID 504454, 2011; response, % (concentration not given with the values);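 active = response above a set limit, near 3 SD of response in nonfluorescent compounds, cut at about 42% in these data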
# Target sequence (P07550 whole entry, looked up): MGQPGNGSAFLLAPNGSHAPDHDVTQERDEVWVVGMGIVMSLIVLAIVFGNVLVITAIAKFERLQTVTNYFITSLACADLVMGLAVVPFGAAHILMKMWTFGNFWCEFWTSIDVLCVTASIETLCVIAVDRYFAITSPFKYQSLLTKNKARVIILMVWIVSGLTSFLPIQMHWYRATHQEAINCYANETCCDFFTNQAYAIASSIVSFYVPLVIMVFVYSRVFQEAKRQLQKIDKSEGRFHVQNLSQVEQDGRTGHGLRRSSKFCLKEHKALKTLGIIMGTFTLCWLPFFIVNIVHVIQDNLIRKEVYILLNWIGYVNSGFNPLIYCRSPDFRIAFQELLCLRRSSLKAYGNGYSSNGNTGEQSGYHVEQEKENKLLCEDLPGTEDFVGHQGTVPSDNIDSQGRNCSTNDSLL
# APJ agonist = agonists of human apelin receptor APJ, primary screen, CHO-K1 cells, PathHunter beta-arrestin, luminescence. P35414. 0% DMSO wells, 100% apelin. activation, % at 20 µM. 330,000 tested, 0.11% active;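 active = activation more than six SD over the plate average, tested at 20 µM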;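 note: 0% = DMSO alone and 100% = apelin-13 at 10 nM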
#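 Assay system: CHO-K1 APJ beta-arrestin complementation cell line / Compound: single test compound dose, 20 µM final, 1% DMSO / Times: overnight seeding, 90 min compound at 25 °C, 1 h detection / Technique: beta-gal luminescence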
# CCR6 antag = CCR6 receptor antagonists, primary screen, cell-based, CHO-K1, luminescence, beta-arrestin, uHTS; C-C chemokine receptor type 6 (Homo sapiens), P51684; CHO-K1 CCR6 PathHunter beta-arrestin, CCL20-stimulated; inhibition, % at 20 µM; 340,000 tested, 0.49% active;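 active = compounds whose inhibition of the agonist-driven luminescence signal at 20 µM reaches about 50%, limit read from the data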;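 note: cells stimulated with CCL20 at 14 nM final; plate controls were DMSO with CCL20 for no effect and DMSO without agonist for full effect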
# CXCR6 block = CXCR6 receptor inhibitors, primary screen, cell-based, beta-arrestin, luminescence, CHO-K1 PathHunter, 1536-well | inhibition, % at 20 µM | 360,000 tested, 0.36% active | C-X-C chemokine receptor type 6 (Homo sapiens), O00574; in the data active = inhibition above about 34%, passing the limit was not always enough;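 note: antagonist mode with CXCL16 agonist at 10 nM final; 0% = 10 nM CXCL16 with DMSO and 100% = unstimulated wells without agonist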
# APJ antagonist = antagonists of human apelin receptor APJ, primary screen, CHO-K1 cells, beta-arrestin complementation, luminescence; P35414; inhibition, % at 20 µM; 330,000 tested, 0.32% active;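 active = inhibition above about 40% at 20 µM, limit read from the data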;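 note: cells challenged with 10 nM apelin-13 agonist together with compound; plate controls were apelin-13 plus DMSO wells for no effect and DMSO wells lacking apelin-13 for full effect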
# PfGluPho inh = PfG6PD enzyme inhibitors, primary screen, biochemical, fluorescence intensity, uHTS. glucose-6-phosphate dehydrogenase-6-phosphogluconolactonase (Plasmodium falciparum 3D7). PfGluPho enzyme, NADPH resazurin-diaphorase fluorescence. inhibition, % at 20 µM. 350,000 tested, 0.78% active;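 active = inhibition reaching at least a set limit at 20 µM in the primary screen, cut at about 59% in these data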;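 note: 0% = DMSO wells with substrate and 100% = DMSO wells lacking glucose-6-phosphate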
# PfGluPho conf = PfG6PD inhibitors, hit retest, confirmation, biochemical, fluorescence intensity, single concentration; AID 504753, 2011; inhibition, % at 20 µM; shares compounds with PfGluPho inh; recombinant PfGluPho, NADPH-diaphorase-resazurin fluorescence; 2,400 tested, 34% active;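 active = inhibition of at least 50% at 20 µM in any single replicate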;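 note: 0% = DMSO with substrate and 100% = DMSO lacking glucose-6-phosphate substrate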
# Diaphorase 10uM = diaphorase inhibitors and chemical oxidizers, confirmation, counter-screen for P. falciparum G6PD inhibitor project, biochemical, fluorescence intensity, 10 µM NADPH. shares compounds with PfGluPho inh. diaphorase-coupled resazurin reduction, NADPH 10 uM. inhibition, % at 20 µM. 820 tested, 39% active. AID 504862, 2011;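 active = average inhibition reaching 50% or more with the compound at 20 µM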;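 note: resorufin red fluorescence formed as diaphorase reduces resazurin using NADPH; 0% = DMSO with enzyme and 100% = DMSO without enzyme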
# Diaphorase 30uM = diaphorase inhibitors and chemical oxidizers, confirmation, counter-screen for P. falciparum G6PD inhibitor project, biochemical, fluorescence intensity, 30 µM NADPH. 820 tested, 29% active. shares compounds with PfGluPho inh. Diaphorase/resazurin coupled assay, resorufin fluorescence. inhibition, % at 20 µM. AID 504863, 2011;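 active = inhibition averaging 50% or more, tested at 20 µM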;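 note: 0% = DMSO with enzyme and 100% = DMSO wells lacking diaphorase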
# Starred values were filed as active, the others as inactive; x = not tested or not shown.
SMILES,Beta2AR agonist,APJ agonist,CCR6 antag,CXCR6 block,APJ antagonist,PfGluPho inh,PfGluPho conf,others
COC(=O)CCCC1=CC2=CC(=O)C(C)(OC(=O)c3cccs3)C(=O)C2=CN1C1CC1 (stereo unspecified),4,11,-18,-17,-52,62*,6,
CN1/C(=N\O)c2cccc3cccc1c23,26,6,-31,-19,-15,76*,46,
Cc1ccc(-c2cc(-c3ccc(C)o3)nc(N)c2C#N)cc1,-7,-6,43,0,30,60*,-19,
Cc1cc2c3c([nH]c2cc1S(=O)(=O)N1CCC2(CC1)OCCO2)CCCC3=O,-5,6,9,4,19,-10,x,
Cc1nn(C)c(C)c1NC(=O)c1cc2nc(-c3ccco3)cc(C(F)(F)F)n2n1,-11,-3,-3,3,-5,4,x,
O=S(=O)(c1ccccc1)N1CCN=C1SCc1ccccc1,4,-4,0,4,2,79*,36,
c1cncc(-c2nnc(-c3cccnc3)nn2)c1,0,-3,-1,-3,-17,77*,31,
c1cnc2ccc3ncccc3c2c1,-7,-1,-3,-9,-3,5,x,
COc1ccc(CCC(=O)OCC(=O)Nc2c(C)nn(-c3ccccc3)c2C)cc1,-5,5,11,-4,10,12,x,
O=C1C=C(N2CCOCC2)c2ccccc2C1=O,8,7,-10,-32,-10,71*,54*,Diaphorase 10uM=73*;Diaphorase 30uM=83*
Fc1ccc(-[n+]2nc(Nc3ccccc3)sc2-c2c3ccccc3cc3ccccc23)cc1,32,8,16,10,-15,132*,82*,Diaphorase 10uM=78*;Diaphorase 30uM=60*
Nc1nccc(N2CCCCC2)n1,x,x,x,2,x,-5,x,
CC1CCN(c2ccc3nnc(CCC(=O)NCCCOC(C)C)n3n2)CC1,-5,-2,2,-5,-3,3,x,
COC(=O)c1cc2ccccc2c(-c2c(OC)c(C(=O)OC)cc3ccccc23)c1OC,23,-1,34,15,27,89*,33,
COc1cccc(C(=O)/C=C2\Sc3ccccc3N2C)c1,16,-1,15,1,1,82*,41,
O=c1[nH]c(NCCO)c(N=Cc2ccccc2)c(=O)[nH]1,-3,-3,-11,4,3,68*,104*,Diaphorase 10uM=79*;Diaphorase 30uM=43
COc1ccc(N=Cc2sc(O)c3ccccc23)cc1,-84,14,-3,-9,-67,69*,-9,
O=C(CSc1nnc(SCc2ccc(Cl)cc2)s1)N/N=C/c1c[nH]c2ccccc12,-3,x,-8,-3,x,60*,33,
Cc1nnc(N/N=C/c2cc(C)n(-c3ccc(F)cc3)c2C)n1N,-3,1,-1,-13,-39,78*,45,
C=CCNc1nc2c3ccccc3n(C(C)=O)c2s1,-22,0,5,2,25,64*,8,
Cn1sc2ccccc2c1=O,x,x,x,0,x,91*,52*,Diaphorase 10uM=-13;Diaphorase 30uM=8
COc1cnn(-c2ccc(Br)cc2)c(=O)c1SCc1ccccc1,-5,-5,19,-14,-10,17,x,
O=c1ccn(-c2cccc(C(F)(F)F)c2)nc1-c1ccn(-c2cccc(Cl)c2)n1,-23,-1,-11,2,12,87*,67*,Diaphorase 10uM=61*;Diaphorase 30uM=57*
Cc1cc(C)n(CCC(=O)N/N=C/c2cccc([N+](=O)[O-])c2)n1,-3,-3,7,-1,18,8,x,
COC(=O)CCC(=O)OC1(C)C(=O)C2=CN(CCc3c[nH]c4ccccc34)C(c3ccc(OC)cc3)=CC2=C(Br)C1=O (stereo unspecified),-3,15,-8,-10,-78,53,x,
SMILES,Beta2AR agonist,APJ agonist,CCR6 antag,CXCR6 block,APJ antagonist,PfGluPho inh,PfGluPho conf,others
Cc1ccc(S(=O)(=O)N2CCOCC2)cc1NC(=O)CSc1ccc(Cl)cc1,-3,-3,8,-4,15,0,x,
CC1(OC(=O)CCc2ccccc2)C(=O)C=C2C=C(c3ccc(C#N)cc3)N(Cc3ccccc3)C=C2C1=O (stereo unspecified),-2,21,2,-22,0,84*,36,
C#CCOCCOCCOCCNc1nc(N2CCN(C(=O)CCCCCCCCCCNC(=O)Cn3cc(CCCCCN)nn3)CC2)nc(N2CCN(C(=O)CCCCCCCCCCNC(=O)[C@H]([C@@H](C)CC)n3cc(CCCCN=C(N)N)nn3)CC2)n1,-500,17,-27,40,22,58,x,
Cc1ccc(/C=C/C(=O)N2CCN(c3ncccn3)CC2)o1,-5,-3,3,3,11,64*,48,
COc1cccc(/C=C2\SC(=S)N(NC(=O)c3ccncc3)C2=O)c1,-1,-2,-1,4,-6,-26,x,
CN(C)c1ccc(CNc2nc3cc(-c4ccc(F)cc4)sc3c(=O)n2C)cc1,x,x,x,4,x,x,x,
O=C(Nc1sc2c(c1C(=O)O)CCC2)c1ccccc1,2,-2,0,6,10,62*,34,
COc1ccc(OC2C(=O)N(c3ccc(C)c(C)c3)C2c2ccc(OC)c(OC)c2)cc1 (stereo unspecified),4,-2,6,-1,-1,97*,28,
CCOc1ccc(-c2nnc(SCc3nnc(-c4ccccc4)o3)n2-c2ccccc2F)cc1,-14,-7,11,13,10,85*,37,
CCOc1cc(/C=N/Nc2nnc(C)n2N)ccc1O,-1,1,-2,-18,-11,59*,48,
CCNC(=S)N=Nc1c(O)[nH]c2ccc([N+](=O)[O-])cc12,9,-5,42,21,38,-2,x,
